Source: PubChem BioAssay
TRPC4 PAM = allosterically enhances the mouse TRPC4 cation channel; HEK293 TRPC4beta/mu-opioid, DAMGO EC20, Fluo-4 Ca2+ flux; stronger effect = higher value; Q9QUQ5; 310,000 compounds, 0.42% hits; B-score at 10 µM;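 active means B-score of calcium response area above 5 SD of library B-scores, with initial fluorescence ratio within 5 SD of library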;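 further: B-score of integrated fluorescence ratio over time as area under calcium response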
Target sequence (Q9QUQ5 whole entry, looked up): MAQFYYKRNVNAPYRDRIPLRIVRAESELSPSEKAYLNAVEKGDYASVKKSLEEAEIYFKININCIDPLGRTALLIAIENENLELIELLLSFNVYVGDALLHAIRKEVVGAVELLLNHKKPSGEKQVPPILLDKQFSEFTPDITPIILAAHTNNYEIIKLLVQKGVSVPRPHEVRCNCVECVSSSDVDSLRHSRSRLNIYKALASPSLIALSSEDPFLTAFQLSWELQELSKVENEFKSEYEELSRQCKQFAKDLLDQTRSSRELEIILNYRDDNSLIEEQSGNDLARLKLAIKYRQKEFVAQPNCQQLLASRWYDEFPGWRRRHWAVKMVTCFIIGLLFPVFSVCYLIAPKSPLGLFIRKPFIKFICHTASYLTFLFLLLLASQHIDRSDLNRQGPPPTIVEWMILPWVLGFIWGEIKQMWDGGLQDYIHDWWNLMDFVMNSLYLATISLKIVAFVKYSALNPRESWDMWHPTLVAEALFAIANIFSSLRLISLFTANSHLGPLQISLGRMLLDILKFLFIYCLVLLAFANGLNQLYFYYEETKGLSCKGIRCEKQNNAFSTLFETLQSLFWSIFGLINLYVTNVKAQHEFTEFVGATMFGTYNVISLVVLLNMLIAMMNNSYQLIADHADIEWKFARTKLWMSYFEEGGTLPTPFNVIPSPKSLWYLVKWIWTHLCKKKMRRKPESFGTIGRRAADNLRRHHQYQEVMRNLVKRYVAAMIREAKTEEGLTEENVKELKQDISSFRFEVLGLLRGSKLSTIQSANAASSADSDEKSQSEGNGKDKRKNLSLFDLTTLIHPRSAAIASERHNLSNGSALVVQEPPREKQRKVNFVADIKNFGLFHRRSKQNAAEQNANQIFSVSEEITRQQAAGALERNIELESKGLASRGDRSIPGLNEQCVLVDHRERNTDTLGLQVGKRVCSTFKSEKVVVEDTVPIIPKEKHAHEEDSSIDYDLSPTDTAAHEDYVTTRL
Kir21 block = Kir2.1 (mouse) channel inhibition; P35561; HEK293-Kir2.1, FluxOR thallium flux fluorescence; stronger effect = lower value; B-score at 10 µM; 310,000 compounds, 0.85% hits; AID 1672;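 active means fluorescence ratio B-score at or below minus 3 SD of library scores, with starting-brightness B-score within 2 SD, cut at about -4.2 in these data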;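 further: channel flux triggered by added potassium and thallium sulfate stimulus; B-score of peak minus minimum fluorescence over baseline after thallium stimulus; more negative B-score means stronger Kir2.1 block with less thallium influx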
TRPC6 inh = blocks the mouse TRPC6 cation channel; Q61143; HEK293-TRPC6, membrane potential dye, ACh-evoked depolarization; stronger effect = lower value; B-score at 10 µM; 310,000 compounds, 1.1% hits;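 active means B-score under library mean minus 3 SD, initial fluorescence not abnormally high, positive integrated signal ratio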;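 further: B-score derived from integrated fluorescence ratio over the kinetic read; more negative B-score means stronger inhibition of depolarization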
TRPC4 act = activators of mouse TRPC4 channel. Q9QUQ5. AID 2237. 310,000 compounds, 0.49% hits. B-score at 10 µM. HEK293 TRPC4beta/mu-opioid, Fluo4 calcium fluorescence; stronger effect = higher value;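 active means B-score above 5 SD of library B-scores, and initial fluorescence ratio not above library mean plus 5 SD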;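 further: positive B-score marks a calcium rise read as TRPC4 activation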
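Incubation: 45 min room-temperature Fluo4 loading, 110 s read / System: HEK293 cells stably co-expressing mouse TRPC4beta and mu-opioid receptor / Signal: Fluo4 fluorescence, kinetic / Control set: buffer (low) and maximal DAMGO (high) / Measure: integrated baseline-normalised fluorescence ratio, converted to per-well B score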
TRPC6 act = mouse TRPC6 channel activation. Q61143. HEK293-TRPC6 membrane potential dye fluorescence; stronger effect = higher value. B-score at 10 µM. 310,000 compounds, 0.13% hits. AID 2550;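 active means B-score of the integrated fluorescence ratio above library mean plus 3 SD, and starting fluorescence ratio within library mean plus 5 SD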;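 further: higher score means more depolarization so channel activation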
TRPC4 inh = blocks the mouse TRPC4 cation channel. AID 2247. Q9QUQ5. B-score at 10 µM. HEK293 TRPC4beta/mu-opioid, DAMGO-evoked Fluo4 calcium flux; stronger effect = lower value. 300,000 compounds, 0.39% hits;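 active means B-score over 3 SD under the library average, no early fluorescence shift, positive overall ratio signal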
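Assay system: HEK293 cells with stable TRPC4beta plus mu-opioid receptor expression; Probe or stimulus: DAMGO in two steps, submaximal then maximal; Dosing: single-point compound dosing; Measured by: Fluo4 calcium-dye fluorescence, kinetic read; Read-out basis: B score from integrated Fluo4 fluorescence ratio.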
Numbers without * were called inactive; i = inactive. Shown are actives, neighbours in structure and some others; about 2.9% of the full set was active somewhere.

SMILES	TRPC4 PAM	Kir21 block	TRPC6 inh	TRPC4 act	TRPC6 act	TRPC4 inh
CCn1c(N2CCN(C(=S)NCCc3ccccc3)CC2)nc2ccccc21	i	-0.82	i	87*	i	i
O=C(Oc1ccc(=O)n(-c2ccccc2)n1)c1ccc(Cl)cc1	i	-4.3*	i	i	i	i
c1ccc(CC2CCCNC2)cc1 (configuration not stated)	i	-0.17	i	90*	i	i
CC(Sc1nc(N2CCOCC2)c2c(c1C#N)CC(C)(C)OC2)C(=O)O (configuration not stated)	i	-0.84	i	i	i	i
Cc1cc(C)c(OCCCNCc2ccccc2)c(Br)c1	i	-16*	i	i	i	i
CCOc1ccc(S(N)(=O)=O)cc1-c1nc2c(C(C)(C)C)nn(C)c2c(=O)[nH]1	i	0.41	i	i	i	i
NS(=O)(=O)c1cccc(NC(=O)COC(=O)Cc2ccc(Cl)cc2)c1	i	-3.5	i	i	i	i
COC(=O)c1c(C)oc(C)c1S(=O)(=O)NCc1ccc(Cl)cc1Cl	i	-5.1*	i	i	i	i
O=c1[nH][nH]c(-c2ccccc2)c1C=Nc1ccc(Cl)cc1	84*	1.4	i	i	i	i
COc1ccc(-n2c(CCc3ccccc3)nnc2SCC(=O)NCc2ccccc2)cc1	i	-4.9*	i	i	i	i
O=S(=O)(NCCCc1ccccc1)c1ccc(Cl)cc1	i	-4.8*	i	i	i	i
C(=N\n1cnnc1)/c1ccccn1	i	-1	i	i	i	i
O=C(N/N=C/c1cn(-c2cccs2)nc1-c1ccccc1)c1ccccc1Br	14*	1.6	i	i	i	i
CCc1ccc(CCC(=O)Nc2ccc(C(C)=O)cc2)o1	i	-0.03	i	i	i	i
CCc1ccc(OCC(=O)NC2CCCCC2)c(Br)c1	55*	0.09	i	i	i	i
CC(C)CNC(=O)CN1C(=O)NC2(CCCc3ccccc32)C1=O (configuration not stated)	i	0.5	i	i	i	i
CCOC(=O)C1CCCN(C(c2ccccn2)c2c(C)[nH]c3ccccc23)C1 (configuration not stated)	i	2.2	i	148*	i	i
COC(=O)C1=C(C)NC(C)=C(C(=O)OCC2CCCO2)C1c1ccc(Cl)c([N+](=O)[O-])c1 (configuration not stated)	i	0	i	i	i	i
CC(C(=O)Nc1ccccc1)N(C)CCOc1ccccc1 (configuration not stated)	i	-0.56	i	i	i	i
CCOCCCn1c(SCC(=O)NCc2ccc3c(c2)OCO3)nc2ccccc2c1=O	i	2	i	i	i	i
O=[N+]([O-])c1ccccc1CN1CCN(S(=O)(=O)Cc2ccccc2)CC1	i	0.02	i	i	i	i
CCOC(=O)C1(CCOC)CCN(Cc2ccncc2)CC1	i	0.65	i	i	i	i
COCCCNC(=S)N1CCCN(c2nc3c(C)c(C)ccc3cc2C#N)CC1	i	-2.6	i	i	i	i
OC1(c2ccccc2)CCN(Cc2ccccc2)CC1	i	-7.6*	i	i	i	i
O=C(NCCc1ccccn1)C(F)(F)C(F)(F)C(F)(F)C(F)(F)C(F)(F)C(F)(F)C(F)(F)C(F)F	i	1.6	i	165*	i	i
SMILES	TRPC4 PAM	Kir21 block	TRPC6 inh	TRPC4 act	TRPC6 act	TRPC4 inh
CCCN(CCC)CCCNC(=O)c1cc2c(-c3ccc(OC)c(OC)c3)nn(C)c2s1	i	1.5	i	114*	i	i
COc1cc(NC(=O)Cc2cccs2)cc(OC)c1	i	2.6	i	i	i	i
OC1(c2ccc3c(c2)OCO3)CCN(Cc2ccc(F)cc2)CC1	i	-4.5*	i	i	i	i
C/C(=N\N1C(=O)c2ccccc2C1=O)c1cccc([N+](=O)[O-])c1	i	-0.71	i	i	i	i
COC(=O)C(C)(C)ONC(=O)Nc1ccc([N+](=O)[O-])cc1	i	0.53	i	i	i	i
CCCCOCCCNc1ncnc2c1[nH]c1ccccc12	i	-9.6*	i	i	i	i
CCOC(=O)NC(=O)CSc1nc2ccc([N+](=O)[O-])cc2[nH]1	i	0.49	i	i	i	i
O=c1c(Cc2ccccc2)c(O)c2cccc3c4c(n1c23)CCCC4	i	-0.01	i	i	i	i
O=c1c2ccc(Cl)cc2nc(-c2cccc(C(F)(F)F)c2)n1O	i	-1.3	i	51*	i	i
NS(=O)(=O)c1ccc(CCNCc2cc(Br)ccc2OCc2ccccc2)cc1	i	-8.2*	i	i	i	i
Fc1ccccc1Sc1ccccc1CNC1=NCCN1	i	-2.5	i	i	i	-6*
CCc1ccc(C(=O)O)cc1	i	0.68	i	i	i	i
CC(=O)n1c2c(c3ccccc31)OC(N)=C(C#N)C2c1ccc(C(C)C)cc1 (configuration not stated)	12*	1.4	i	i	i	i
Cn1c(-c2ccccc2)cnc1NCc1ccc(-c2ccccc2)cc1	i	1.8	i	i	i	i
Cc1nc(Cl)nc(N(C)c2ccccc2)c1[N+](=O)[O-]	i	0.28	i	i	i	-6*
CCCc1nnc(NC(=O)CCC(=O)N2CCN(Cc3cc(F)ccc3OC)CC2)s1	i	0.68	i	i	i	i
COc1cc(CN2CCCC(C(=O)c3ccccc3SC)C2)cc(OC)c1 (configuration not stated)	i	-2.1	i	i	i	-6*
